Laboratory results from ChEMBL document CHEMBL2390920, “8-Benzamidochromen-4-one-2-carboxylic acids: potent and selective agonists for the orphan G protein-coupled receptor GPR35” (J Med Chem, 2013).

How the values were obtained:
[1] = target: T1, G-protein coupled receptor 55 (Homo sapiens, UniProt Q9Y2T6); experiment: Antagonist activity at human GPR55 expressed in CHO cells assessed as inhibition of lysophosphotidylinositol-induced beta-arrestin recruitment preincubated for 30 mins followed by lysophosphotidylinositol induction by beta-galactosidase reporter gene assay; type: functional, cell-based
How it was run: (§1)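 Human GPR55 PathHunter CHO cells were preincubated 30 min with compound, then stimulated with LPI (final 1 µM). After 90 min, detection reagent was added and luminescence read 60 min later. Screening was at 10 µM; full concentration-inhibition curves were run for selected compounds to give IC50.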

[2] = target: T1, G-protein coupled receptor 55; experiment: Agonist activity at human GPR55 expressed in CHO cells assessed as induction of beta-arrestin recruitment at 10 uM after 90 mins by beta-galactosidase reporter gene assay relative to lysophosphotidylinositol; type: functional, cell-based
How it was run: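 Human GPR55 PathHunter CHO cells, 20000 cells/well seeded the day before, received test compound at 10 µM (final DMSO ≤1%) for 90 min. Detection reagent was then added and luminescence read after 60 min. Signal was normalized to that of 1 µM LPI.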

[3] = target: T2, G-protein coupled receptor 35 (Homo sapiens, UniProt Q9HC97); experiment: Agonist activity at human GPR35 expressed in CHO cells assessed as induction of beta-arrestin recruitment after 90 mins by beta-galactosidase reporter gene assay; type: cell-based
How it was run: (§2)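 PathHunter enzyme-fragment complementation in CHO cells stably expressing β-arrestin-EA and tagged human GPR35, seeded at 20000 cells/well the day before. DMSO dilutions were further diluted 1:10 (final DMSO ≤1%). Cells were incubated 90 min, then detection reagent was added and luminescence read after 60 min.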

[4] = target: G protein-coupled receptor GPR35 (Rattus norvegicus, UniProt Q33BM1); experiment: Agonist activity at rat GPR35 expressed in CHO cells assessed as induction of beta-arrestin recruitment after 90 mins by beta-galactosidase reporter gene assay; type: cell-based
How it was run: (§3)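 Rat GPR35 expressed by transfecting a parental CHO β-arrestin-EA line; cells seeded at 20000/well the day before. Compounds (final DMSO ≤1%) were incubated 90 min, followed by detection reagent and a luminescence read after 60 min.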

[5] = target: G protein-coupled receptor GPR35 (Rattus norvegicus) (UniProt Q33BM1); experiment: Agonist activity at rat GPR35 expressed in CHO cells assessed as induction of beta-arrestin recruitment at 10 uM after 90 mins by beta-galactosidase reporter gene assay relative to zaprinast; type: cell-based; how it was run: as §3
[6] = target: T2, G-protein coupled receptor 35; experiment: Agonist activity at human GPR35 expressed in CHO cells assessed as induction of beta-arrestin recruitment at 10 uM after 90 mins by beta-galactosidase reporter gene assay relative to zaprinast; type: cell-based; how it was run: as §2
[7] = target: G-protein coupled receptor 35 (Mus musculus) (UniProt Q9ES90); experiment: Agonist activity at mouse GPR35 expressed in CHO cells assessed as induction of beta-arrestin recruitment at 10 uM after 90 mins by beta-galactosidase reporter gene assay; type: cell-based
How it was run: (§4)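 Mouse GPR35 introduced by transfection into a CHO β-arrestin-EA line; 20000 cells/well plated the day prior. After 90 min of compound exposure (final DMSO ≤1%), detection reagent was added and luminescence read after 60 min.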

[8] = target: G-protein coupled receptor 35 (Mus musculus) (UniProt Q9ES90); experiment: Agonist activity at mouse GPR35 expressed in CHO cells assessed as induction of beta-arrestin recruitment at 10 uM after 90 mins by beta-galactosidase reporter gene assay relative to zaprinast; type: cell-based; how it was run: as §4
[9] = target: G-protein coupled receptor 35 (Mus musculus, UniProt Q9ES90); experiment: Agonist activity at mouse GPR35 expressed in CHO cells assessed as induction of beta-arrestin recruitment after 90 mins by beta-galactosidase reporter gene assay; type: cell-based; how it was run: as §4
[10] = target: G protein-coupled receptor GPR35 (Rattus norvegicus) (UniProt Q33BM1); experiment: Agonist activity at rat GPR35 expressed in CHO cells assessed as induction of beta-arrestin recruitment at 10 uM after 90 mins by beta-galactosidase reporter gene assay; type: cell-based; how it was run: as §3
[11] = Inhibition of PDE (unknown origin); parameters: species or system Homo sapiens
[12] = Inhibition of chloride channel (unknown origin); parameters: species or system Homo sapiens
[13] = target: T2, G-protein coupled receptor 35; experiment: Agonist activity at human GPR35b expressed in CHO cells assessed as induction of beta-arrestin recruitment at 10 uM after 90 mins by beta-galactosidase reporter gene assay relative to zaprinast; type: cell-based
How it was run: (§5)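 CHO β-arrestin-EA parental line transfected with human GPR35b, seeded at 20000 cells/well the day before. Compounds in DMSO were diluted 1:10 in medium or PBS (final DMSO ≤1%). After 90 min of incubation, detection reagent was added and luminescence measured 60 min later. Screening was at 10 µM.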

[14] = target: T2, G-protein coupled receptor 35; experiment: Agonist activity at human GPR35b expressed in CHO cells assessed as induction of beta-arrestin recruitment after 90 mins by beta-galactosidase reporter gene assay; type: cell-based; how it was run: as §5
[15] = target: T1, G-protein coupled receptor 55; experiment: Antagonist activity at human GPR55 expressed in CHO cells assessed as inhibition of lysophosphotidylinositol-induced beta-arrestin recruitment at 10 uM preincubated for 30 mins followed by lysophosphotidylinositol induction by beta-galactosidase reporter gene assay relative to control; type: functional, cell-based; how it was run: as §1
[16] = target: T2, G-protein coupled receptor 35; experiment: Agonist activity at human GPR35 expressed in CHO cells assessed as induction of beta-arrestin recruitment at 10 uM after 90 mins by beta-galactosidase reporter gene assay; type: cell-based; how it was run: as §2
[17] = Stability of the compound in aceronitrile/water at pH 8 at 1.2 mM after 2 to 4 days by LC-MS analysis in presence of ammonia and ammonium acetate; type: physicochemical; conditions: buffer, pH 8, 1200 µM
How it was run: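 Solution of compound at 1.20 mM in 1:1 acetonitrile/water at pH 8.0, containing ammonia ([…]) and ammonium acetate (2 mM); sample then analysed by LC-MS.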

Homo sapiens = species on record: Homo sapiens; experiment: Selectivity ratio of IC50 for human GPR55 to EC50 for human GPR35
[18] = Stability of the compound in aceronitrile/water at pH 3.5 at 1.2 mM after 90 mins by LC-MS analysis in presence of acetic acid and ammonium acetate; type: physicochemical; conditions: buffer, pH 3.5, 1.5 h, 1200 µM
How it was run: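 Compound prepared at 1.20 mM in 1:1 acetonitrile/water adjusted to pH 3.5, containing acetic acid (300 mM) and ammonium acetate (2 mM); sample then analysed by LC-MS.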

[19] = Stability of the compound in aceronitrile/water at pH 5.5 at 1.2 mM after 4 hrs by LC-MS analysis; type: physicochemical; conditions: buffer, pH 5.5, 4 h, 1200 µM
How it was run: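 Compound dissolved at 1.20 mM in 1:1 acetonitrile/water at pH 5.5 with no added acid, base or salt; sample then analysed by LC-MS.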

[20] = target: T3, Aryl hydrocarbon receptor (Homo sapiens, UniProt P35869); experiment: Activation of AHR (unknown origin)
T3 sequence (P35869 whole entry): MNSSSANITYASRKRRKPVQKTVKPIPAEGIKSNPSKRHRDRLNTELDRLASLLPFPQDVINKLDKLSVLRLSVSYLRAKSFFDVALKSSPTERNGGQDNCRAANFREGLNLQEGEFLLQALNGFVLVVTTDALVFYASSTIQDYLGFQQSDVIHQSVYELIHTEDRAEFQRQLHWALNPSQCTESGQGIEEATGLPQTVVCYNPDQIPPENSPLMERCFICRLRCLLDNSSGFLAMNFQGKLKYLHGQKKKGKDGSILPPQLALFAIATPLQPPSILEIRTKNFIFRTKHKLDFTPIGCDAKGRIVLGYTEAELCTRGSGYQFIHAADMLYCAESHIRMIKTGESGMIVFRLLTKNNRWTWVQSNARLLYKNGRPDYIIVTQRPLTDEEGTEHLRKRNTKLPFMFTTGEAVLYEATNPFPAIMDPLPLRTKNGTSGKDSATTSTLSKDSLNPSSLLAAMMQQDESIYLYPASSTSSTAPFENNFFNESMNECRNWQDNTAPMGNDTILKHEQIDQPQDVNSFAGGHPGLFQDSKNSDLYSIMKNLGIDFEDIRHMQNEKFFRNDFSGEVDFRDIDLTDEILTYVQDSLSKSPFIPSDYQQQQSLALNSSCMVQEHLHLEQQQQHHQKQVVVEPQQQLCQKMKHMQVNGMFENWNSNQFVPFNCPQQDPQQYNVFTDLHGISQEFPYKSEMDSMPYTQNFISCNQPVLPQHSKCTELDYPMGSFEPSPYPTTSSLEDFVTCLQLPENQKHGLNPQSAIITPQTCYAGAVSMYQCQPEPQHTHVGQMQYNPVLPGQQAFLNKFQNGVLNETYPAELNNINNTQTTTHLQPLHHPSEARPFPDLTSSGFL

[21] = target: Glutamate [NMDA] receptor; experiment: Inhibition of NMDA receptor (unknown origin); parameters: species or system Homo sapiens
[22] = Inhibition of AMPA receptor (unknown origin); parameters: species or system Homo sapiens
[23] = target: Neuronal acetylcholine receptor subunit alpha-7 (Homo sapiens, UniProt P36544); experiment: Inhibition of alpha7 nAChR (unknown origin)
[24] = target: GABA-A receptor; agonist GABA site; experiment: Inhibition of GABAA receptor (unknown origin); type: protein-complex assay, Homo sapiens

T1 sequence (Q9Y2T6 whole entry): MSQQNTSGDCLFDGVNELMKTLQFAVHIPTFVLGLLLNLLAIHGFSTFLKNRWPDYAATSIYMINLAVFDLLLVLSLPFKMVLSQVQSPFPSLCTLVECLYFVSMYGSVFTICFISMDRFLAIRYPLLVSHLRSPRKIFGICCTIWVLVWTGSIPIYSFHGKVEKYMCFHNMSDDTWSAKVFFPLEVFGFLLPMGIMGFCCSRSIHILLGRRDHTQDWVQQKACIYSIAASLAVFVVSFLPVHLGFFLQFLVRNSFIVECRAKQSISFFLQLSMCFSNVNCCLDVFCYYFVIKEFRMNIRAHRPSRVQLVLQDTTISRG
G-protein coupled receptor 35 (Mus musculus, UniProt Q9ES90), sequence (Q9ES90 whole entry): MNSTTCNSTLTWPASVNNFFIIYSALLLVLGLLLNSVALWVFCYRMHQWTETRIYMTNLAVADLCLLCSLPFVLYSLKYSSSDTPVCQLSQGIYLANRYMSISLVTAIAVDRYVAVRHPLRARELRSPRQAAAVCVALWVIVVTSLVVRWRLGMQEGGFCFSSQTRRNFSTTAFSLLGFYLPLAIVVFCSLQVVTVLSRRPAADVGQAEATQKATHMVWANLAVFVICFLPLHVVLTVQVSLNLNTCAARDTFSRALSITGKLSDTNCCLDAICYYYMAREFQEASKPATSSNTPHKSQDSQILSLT
G-protein coupled receptor 35 (Mus musculus), sequence (Q9ES90 whole entry): as above
G protein-coupled receptor GPR35 (Rattus norvegicus), sequence (Q33BM1 as listed by the source): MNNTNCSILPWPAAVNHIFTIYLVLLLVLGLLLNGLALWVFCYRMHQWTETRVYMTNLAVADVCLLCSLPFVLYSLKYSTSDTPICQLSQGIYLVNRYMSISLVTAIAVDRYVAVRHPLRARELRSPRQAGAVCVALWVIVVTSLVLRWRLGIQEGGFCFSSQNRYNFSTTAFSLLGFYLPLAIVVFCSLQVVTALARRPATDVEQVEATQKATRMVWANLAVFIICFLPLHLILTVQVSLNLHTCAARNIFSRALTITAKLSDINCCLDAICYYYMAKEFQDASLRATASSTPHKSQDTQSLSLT
G protein-coupled receptor GPR35, sequence (Q33BM1 whole entry): as the sequence (Q33BM1 as listed by the source) above
T2 sequence (Q9HC97 whole entry, the tested form may be a part): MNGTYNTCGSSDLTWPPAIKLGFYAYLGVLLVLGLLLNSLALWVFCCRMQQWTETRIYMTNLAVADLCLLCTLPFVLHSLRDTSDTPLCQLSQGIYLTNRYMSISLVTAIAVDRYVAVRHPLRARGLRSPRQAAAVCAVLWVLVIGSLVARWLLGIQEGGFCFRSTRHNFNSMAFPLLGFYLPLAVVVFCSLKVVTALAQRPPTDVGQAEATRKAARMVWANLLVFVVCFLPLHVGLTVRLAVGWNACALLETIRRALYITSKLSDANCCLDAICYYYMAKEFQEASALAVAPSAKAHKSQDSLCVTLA
Neuronal acetylcholine receptor subunit alpha-7, sequence (P36544 whole entry): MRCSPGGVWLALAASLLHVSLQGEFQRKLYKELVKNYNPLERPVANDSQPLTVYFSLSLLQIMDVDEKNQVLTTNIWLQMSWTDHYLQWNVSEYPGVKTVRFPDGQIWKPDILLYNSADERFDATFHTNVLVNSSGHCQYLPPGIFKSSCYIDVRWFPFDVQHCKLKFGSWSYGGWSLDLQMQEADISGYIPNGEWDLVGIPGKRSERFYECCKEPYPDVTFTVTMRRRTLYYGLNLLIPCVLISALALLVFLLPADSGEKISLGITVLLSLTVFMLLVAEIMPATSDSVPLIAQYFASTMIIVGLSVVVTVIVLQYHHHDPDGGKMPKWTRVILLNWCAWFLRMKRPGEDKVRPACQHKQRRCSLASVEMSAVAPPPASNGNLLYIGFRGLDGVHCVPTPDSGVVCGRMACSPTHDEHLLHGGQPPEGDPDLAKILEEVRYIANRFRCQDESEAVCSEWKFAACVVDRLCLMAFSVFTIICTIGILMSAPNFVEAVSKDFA

| IC50 [1] [µM] | Activity [2] [%] | EC50 [3] [µM] | EC50 [4] [µM] | Emax [5] [%] | Emax [6] [%] | Activity [7] [%] | Emax [8] [%] | EC50 [9] [µM] | inhibition [15] [%] | Structure (SMILES) | other results |
| --- | --- | --- | --- | --- | --- | --- | --- | --- | --- | --- | --- |
| 8.92 | 4 | 0.144 | 1.54 | 68 | 115 | 27 |  |  |  | COc1ccc(C(=O)Nc2cc(Br)cc3c(=O)cc(C(=O)O)oc23)nc1 |  |
| 29.1 | 6 | 4.67 |  |  | 125 |  | 79 | 2.99 |  | O=C(Nc1cccc2c(=O)cc(C(=O)O)oc12)c1ccc2ccccc2c1 | Activity [10]: 46% |
|  |  | 1.26 | 0.986 | 104 | 119 |  | 102 | 4.84 |  | O=C(O)c1cc(=O)c2c(OCC(O)COc3cccc4oc(C(=O)O)cc(=O)c34)cccc2o1 [CROMOLYN SODIUM] | Ki [11]: 0.0008 µM; IC50 [12]: 5 µM |
|  | 0 | 0.346 | 2.16 | 85 | 104 |  | 66 | 5.03 | -3 | COc1ccc(C(=O)Nc2cccc3c(=O)cc(C(=O)O)oc23)cc1 | Emax [13]: 115%; EC50 [14]: 0.472 µM |
|  | -6 | 1.34 |  |  | 81 |  | 65 | 3.59 | 31 | O=C(Nc1cccc2c(=O)cc(C(=O)O)oc12)c1ccc2ccccc2n1 | Activity [10]: 41% |
| 6.2 | 9 | 0.0305 | 0.991 | 94 | 117 |  | 64 | 4.98 |  | COc1ccc(C(=O)Nc2cc(Br)cc3c(=O)cc(C(=O)O)oc23)cn1 |  |
|  | -5 |  |  |  |  | 13 |  |  | 24 | O=C(Nc1cccc2c(=O)cc(C(=O)O)oc12)c1ccc(OCC2CC2)cc1 | Activity [16]: 10%; Activity [10]: 48% |
|  | 9 | 1.66 | 1.1 | 73 | 91 |  | 71 | 4.95 | 44 | COc1ccccc1C(=O)Nc1cc(Br)cc2c(=O)cc(C(=O)O)oc12 |  |
|  | 10 |  | 3.61 | 80 |  | 13 |  |  | 21 | CCCOc1ccc(C(=O)Nc2cccc3c(=O)cc(C(=O)O)oc23)cc1 | Activity [16]: 4% |
| 21.7 | 10 | 0.0111 | 4.17 | 81 | 120 | 35 |  |  |  | COc1ccc(C(=O)Nc2cc(Br)cc3c(=O)cc(C(=O)O)oc23)c(Cl)c1 | Emax [13]: 129%; EC50 [14]: 0.0147 µM; Ratio IC50/EC50 (Homo sapiens): > 1700 |
|  | -11 |  |  |  |  | 4 |  |  | 19 | Nc1cccc2c(=O)cc(C(=O)O)oc12 | Activity [16]: 2%; Activity [10]: 40% |
|  | -12 | 0.425 | 1.3 | 106 | 102 |  | 73 | 6.4 | 45 | COc1ccc(C(=O)Nc2cc(Br)cc3c(=O)cc(C(=O)O)oc23)cc1OC | Emax [13]: 101%; EC50 [14]: 0.628 µM |
|  |  | 217 | 66 |  |  |  |  |  |  | O=C(O)c1cc(=O)c2ccccc2[nH]1 [TRANSTORINE] | EC50 [20]: 0.3 µM; IC50 [21]: 15 µM; IC50 [22]: 10 µM; IC50 [23]: 7 µM; IC50 [24]: 2900 µM |

| Structure (SMILES) | IC50 [1] [µM] | Activity [2] [%] | EC50 [3] [µM] | EC50 [4] [µM] | Emax [5] [%] | Emax [6] [%] | Activity [7] [%] | Emax [8] [%] | EC50 [9] [µM] | inhibition [15] [%] | other results |
| --- | --- | --- | --- | --- | --- | --- | --- | --- | --- | --- | --- |
| COc1ccc(C(=O)Nc2cc(Br)cc3c(=O)cc(C(=O)O)oc23)cc1 | 21.7 | 0 | 0.0121 | 1.4 | 88 | 121 | 36 |  |  |  | Emax [13]: 136%; Stability [17]: Stable; EC50 [14]: 0.0221 µM; Ratio IC50/EC50 (Homo sapiens): > 1700; Stability [18]: Stable; Stability [19]: Stable |
